A selection: hits, their analogues and other compounds. The true share with any hit is near 4.1%.
hERG protect = compounds protecting human hERG from proarrhythmic drug block. Q12809. CHO-hERG, FluxOR thallium flux, dofetilide IC70 present. activation (rescue from dofetilide block), less the hit threshold, % at 10 µM. hit rate 0.51% among 310,000. AID 1511;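 active = activation above the mean of controls blocked by dofetilide plus 5 SD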;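 also: thallium influx through hERG after potassium depolarization seen as dye fluorescence rise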
KCNK3 block = human KCNK3 channel inhibition, primary screen | O14649 | CHO-KCNK3 thallium flux, FluxOR fluorescence; active compounds read low | B-score at 10 µM | hit rate 0.84% among 340,000 | AID 602410;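 active = B-score under library mean minus 4 SD, starting fluorescence ratio at most library mean plus 5 SD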;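 also: more negative B-score means stronger inhibition of thallium flux through KCNK3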
KCNK9 block = human KCNK9 channel inhibition. Q9NPC2. HEK293 KCNK9, FluxOR thallium flux fluorescence; active compounds read low. B-score at 10 µM. hit rate 1.2% among 310,000. AID 488922;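 active = ratio B-score over 3 SD below the library mean, with starting fluorescence within 5 SD of its mean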;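 also: negative B-score means less thallium flux so channel inhibition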
Cl transport mod = KCC2 (human) Cl- transport modulation; KCC2 cells, thallium flux FluoZin-2 fluorescence; B-score of Tl+ flux slope (higher = more flux/activation; lower = inhibition) at 10 µM; hit rate 2.2% among 190,000; AID 1456;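 active = thallium flux slope and its plate-corrected score both differing from the plate sample mean at a set confidence after two filtering rounds, in either direction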;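 also: slope of fluorescence scaled to starting intensity during 10 to 20 s after thallium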
KCNQ1 inh = blocks the human KCNQ1 potassium channel. P51787. CHO-K1 KCNQ1, FluxOR thallium flux fluorescence; active compounds read high. B-score at 10 µM. hit rate 1.3% among 310,000;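 active = compounds whose thallium flux B-score, printed positive for inhibition, exceeds three library SD while starting fluorescence stays within three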;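 also: channel opened by potassium depolarization with thallium stimulus after 20 min compound exposure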
KCNQ1 pot = potentiators or activators of human KCNQ1 potassium channel; AID 2648; B-score at 10 µM; hit rate 0.35% among 310,000; P51787; CHO-K1 KCNQ1, thallium flux FluxOR fluorescence; active compounds read high;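 active = fluorescence ratio B-score, a plate-corrected score, at least three library SD, with initial intensity B-score within 5 SD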
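Schedule – 37 °C overnight plating, 90-min dark dye load, 20-min compound pretreatment · System – stable KCNQ1 CHO-K1 line · Probe or stimulus – thallium- and potassium-containing depolarizing buffer · Measured by – kinetic FluxOR fluorescence, 10 s baseline plus 110 s post-stimulus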
KCNQ1 inh valid = human KCNQ1 channel inhibition, validation assay; inhibition, % at 10 µM; KCNQ1 cell line, FluxOR thallium flux fluorescence; hit rate 93% among 1,600; shares compounds with KCNQ1 inh;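 active = primary screen active, with duplicate mean exceeding buffer control mean plus 3 SD of buffer wells, cut at about 28% in these data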;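 also: 0% = buffer control ratio and 100% = XE991 inhibitor control ratio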
CHO Tl flux = counter-screen for KCNQ1 inhibitors: effect in parental CHO cells. hit rate 21% among 1,600. shares compounds with KCNQ1 inh. parental CHO-K1, FluxOR thallium flux fluorescence ratio; active compounds read low; zero means no signal rise above baseline. fluorescence ratio (Tl flux) at 10 µM;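 active = mean of duplicate thallium-flux fluorescence ratios in parental host cells more than 5 SD below the buffer control mean, cut at about 0.38 in these data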;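 also: ratio is peak minus minimum fluorescence divided by baseline fluorescence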
KCNQ1 ephys val = confirmation of human KCNQ1 potassium channel inhibitors by electrophysiology. shares compounds with KCNQ1 inh. KCNQ1-CHO cells, automated patch clamp current. calls only at 10 µM. hit rate 20% among 490. AID 624120;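 active = KCNQ1 current drop exceeding 3 SD of negative control wells, seen in both duplicate runs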;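 also: steady state current during a 2 s step from -80 to +40 mV; negative values mean current inhibition and positive values mean potentiation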
KCNQ2 spec = selectivity of KCNQ1 inhibitors: inhibition of rat KCNQ2 channel | AID 651746 | shares compounds with KCNQ1 inh | inhibition, % at 10 µM | hit rate 71% among 1,600 | KCNQ2 cells, FluxOR thallium flux fluorescence;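 active = mean percent inhibition of the KCNQ2 thallium signal more than 5 SD above the buffer-only control wells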;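 also: KCNQ2 expressed in CHO cells; 0% = buffer control wells and 100% = XE-991 inhibitor control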
KCNQ1 KCNE1 spec = human KCNQ1/KCNE1 inhibition in KCNQ1 specificity screen. KCNQ1/KCNE1 cells, FluxOR thallium flux fluorescence. shares compounds with KCNQ1 inh. inhibition, % at 10 µM. hit rate 77% among 1,600;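 active = mean percent inhibition of duplicate wells above the buffer-only control mean plus 3 SD of those controls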;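 also: 0% = buffer only wells and 100% = XE-991 inhibitor control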
An asterisk follows results filed as active; i = inactive; / = no result given; + = active, no number.

SMILES	hERG protect	KCNK3 block	KCNK9 block	Cl transport mod	KCNQ1 inh	KCNQ1 pot	KCNQ1 inh valid	CHO Tl flux	KCNQ2 spec	KCNQ1 KCNE1 spec	others
O=C(Nc1ccc(OC(F)(F)F)cc1)Oc1ccccc1N1CCOCC1	-8	i	i	0.052	6*	i	50*	0.5	70%*	39%*
Cc1ccc(N(CCCCN2C(=O)c3ccccc3C2=O)C(=O)c2ccc(Cl)s2)cc1	-12	i	i	-1.4	9*	i	78*	0.49	71%*	34%*
OCCC1CN(Cc2cccnc2)CCN1CCc1ccccc1 (configuration not stated)	-17	i	i	0.59	7*	i	0	0.45	i	i
COc1cc(NC(=O)c2ccno2)cc(C(=O)Nc2cccc(C(F)(F)F)c2)c1	-17	i	i	-0.12	9*	i	110*	0.35*	100%*	163%*
COc1ccccc1C1=CC(=O)CC(C)(C)C1=O	/	i	/	/	/	/	/	/	/	/
O=S(=O)(SC1=NCCN1)c1ccccc1	/	i	/	/	/	/	/	/	/	/
CCOc1ccccc1N1CCN(S(=O)(=O)c2ccc3c4c(cccc24)C(=O)N3)CC1	-7	i	i	0.061	7*	i	69*	0.49	i	79%*
O=C(Nc1ccc(F)cc1)Nc1nnc(COc2ccccc2F)s1	-11	i	i	1.4	i	i	/	/	/	/
CC(C)(C)C1CCC2(CC1)C(C#N)=C(SCC(=O)NC1CCCCC1)NC(=O)C2C#N (configuration not stated)	-7	i	i	-1.5	9*	i	72*	0.42	72%*	i
Cc1[nH]n(-c2ccccc2)c(=O)c1N=Nc1c(O)cc(S(=O)(=O)N(C)C)c2ccccc12	-24	i	i	/	10*	i	124*	0.47	72%*	i	KCNQ1 ephys val=i
Cc1noc(NS(=O)(=O)c2ccc(NC(=O)c3cccc(S(=O)(=O)Nc4ccccc4F)c3)cc2)c1C	/	i	/	/	/	/	/	/	/	/
Cc1ccc(CN(C)C(=O)c2ccccc2Sc2ccccc2C#N)cc1	-14	i	i	/	i	i	/	/	/	/
CCOc1ccc(NC(=O)CN2C(=O)NC(CCc3ccccc3)C2=O)cc1OCC (configuration not stated)	/	i	/	/	/	/	/	/	/	/
O=C(NCC1(c2ccccc2)CCCC1)c1cccc(Br)c1	-12	i	i	-1.2	6*	i	106*	0.41	112%*	147%*	KCNQ1 ephys val=+
CCc1c(C#N)c(SCCC(=O)Nc2cccc(OC)c2)nc2c1C(=O)CC(C)(C)C2	-17	i	i	-1.6	7*	i	108*	0.43	99%*	129%*	KCNQ1 ephys val=i
O=C(COc1ccccc1)Nc1cccc(-c2nc3ccccc3[nH]2)c1	-15	i	i	-2.4	6*	i	52*	0.47	78%*	80%*
CCN(C(=O)COC(=O)c1ccc[nH]c1=O)c1cccc2ccccc12	/	i	/	/	/	/	/	/	/	/
CC1(C)Cc2c(cnn2-c2ccc(F)cc2)C(NC(=O)c2ccoc2)C1 (configuration not stated)	-13	i	i	/	7*	i	72*	0.42	i	93%*
COc1ccc(N2CC(C(=O)Nc3ccccc3C(=O)NC3CC3)CC2=O)cc1 (configuration not stated)	-2	i	i	/	i	i	/	/	/	/

High-throughput results (PubChem BioAssay)
